Test results reported in ChEMBL document CHEMBL3232932, “UPLC-MS-ELSD-PDA as a powerful dereplication tool to facilitate compound identification from small-molecule natural product libraries” (J Nat Prod, 2014).

Assays:
[1] = Retention time of the compound by ELSD chromatography; type: physicochemical
Summary of the method: (§1)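 Waters Acquity UPLC with ELSD, PDA and single-quadrupole ESI-MS (positive and negative modes). Fractions from automated fractionation of plant extracts were run on a BEH C18 column (2.1 × 50 mm, 1.7 μm) at 1.0 mL/min. Mobile phase was H2O with 0.1% HCOOH against CH3CN or MeOH, with a 3.0 min total run. The gradient differed by run.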

[2] = Retention time of the compound by PDA chromatography; type: physicochemical; summary of the method: as §1
[3] = Antiproliferative activity against mouse ependymoma cells harboring EPHB2 after 96 hrs by Cell-Titer Glo assay; type: functional, cell-based
Summary of the method: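 Cells seeded in neurobasal medium in 384-well plates. Compounds were pin-transferred 24 h later, and DMSO and cycloheximide controls were included on each plate. Dose-response was run as a dilution series in triplicate. After 96 h incubation, cell number was read by CellTiter-Glo luminescence. Data were log10-transformed and percent inhibition calculated, and EC50 was derived.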

Compound `COc1cc([C@@H]2CC(=O)c3c(O)cc(O)cc3O2)ccc1O` [HOMOERIODICTYOL] has a Retention_time [1] of 0.89 min and a Retention_time [2] of 0.85 min.
Compound `COc1cc([C@@H]2c3cc4c(cc3C[C@H]3COC(=O)[C@@H]32)OCO4)cc(OC)c1OC` [DESOXYPODOPHYLLOTOXIN] has an EC50 [3] of 1.93 nM, a Retention_time [1] of 1.18 min and a Retention_time [2] of 1.15 min.
For `COc1cc(C[C@H]2C(=O)OC[C@@H]2Cc2ccc3c(c2)OCO3)cc(OC)c1OC`, the Retention_time [1] was 1.2 min.
`COc1ccc([C@@H]2CC(=O)c3c(O)cc(O)cc3O2)cc1O` [HESPERETIN] gave a Retention_time [1] of 0.91 min and a Retention_time [2] of 0.87 min.
`COc1cc(O)c2c(c1)OC(c1ccc(O)c(O)c1)CC2=O` (centres undefined) showed a Retention_time [1] of 1.02 min and a Retention_time [2] of 0.98 min.
Work on `CC1=c2cc3c(cc2C(=O)OC1(C)C)=C(C)C(C)(C)OC3=O` yielded a Retention_time [1] of 0.9 min and a Retention_time [2] of 0.92 min.
`C=C1CC[C@@H]2[C@](C)(CCC[C@]2(C)C(=O)O)[C@H]1CCC(C)(O)C(O)CO` (mixture of isomers) gave an EC50 [3] of over 100 µg/mL and a Retention_time [1] of 0.92 min.
